Data as given in publication PMC7223318 (Drug Delivery and Translational Research, 2020).
No end group written: not given here.

Test system: ARPE-19 cells
Assay: Cellular uptake of FITC-labelled peptides, confocal microscopy
Type: in vitro ADME, human
Conditions: 1 h, 37 °C, confocal microscopy (Fig. 2)
Outline: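 ARPE-19 cells (DMEM/F-12 GlutaMAX, 10% FBS, 1% AA) were seeded at 2 × 10^5 cells/ml in chamber slides and grown two nights. FITC-labelled peptides were applied for 1 h at 37 °C, 5% CO2, in culture medium or in hypoxic HAIR solution (K-gluconate/Na-gluconate/NMDG-based, bicarbonate). Cells were then PBS-washed, fixed in 4% formaldehyde, DAPI-counterstained and imaged by confocal microscopy.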

cellular uptake in hypoxic ARPE-19 cells (HAIR solution (hypoxia), FITC-labelled Gap19 100 μM or XG19 5 μM): undetectable
cellular uptake in normal ARPE-19 cells (normal culture medium, FITC-labelled Gap19 100 μM): undetectable
Sequence: KQIEIKKFK [Gap19]
